Data from ChEMBL document CHEMBL1275252, “First survey of metallo-beta-lactamases in clinical isolates of Pseudomonas aeruginosa in a German university hospital” (2010).

Columns and labels:
Assay type in all cases: functional
[1] = tested on: Pseudomonas aeruginosa; assay: Antimicrobial activity against Pseudomonas aeruginosa isolate PA399 expressing VIM-2 beta-lactamase
[2] = tested on: Pseudomonas aeruginosa; assay: Antimicrobial activity against Pseudomonas aeruginosa isolate PA462 expressing VIM-2 beta-lactamase
[3] = tested on: Pseudomonas aeruginosa; assay: Antimicrobial activity against Pseudomonas aeruginosa isolate PA465 expressing VIM-2 beta-lactamase
[4] = tested on: Pseudomonas aeruginosa; assay: Antimicrobial activity against Pseudomonas aeruginosa isolate PA469 expressing VIM-2 beta-lactamase
[5] = tested on: Pseudomonas aeruginosa; assay: Antimicrobial activity against Pseudomonas aeruginosa isolate PA475 expressing VIM-2 beta-lactamase
[6] = tested on: Pseudomonas aeruginosa; assay: Antimicrobial activity against Pseudomonas aeruginosa isolate PA477 expressing VIM-2 beta-lactamase
[7] = tested on: Pseudomonas aeruginosa; assay: Antimicrobial activity against Pseudomonas aeruginosa isolate PA481 expressing VIM-2 beta-lactamase
[8] = tested on: Pseudomonas aeruginosa; assay: Antimicrobial activity against Pseudomonas aeruginosa isolate PA500 expressing VIM-1 beta-lactamase
[9] = tested on: Pseudomonas aeruginosa; assay: Antimicrobial activity against Pseudomonas aeruginosa isolate PA510 expressing VIM-2 beta-lactamase
[10] = tested on: Pseudomonas aeruginosa; assay: Antimicrobial activity against metallo-beta-lactamase-negative Pseudomonas aeruginosa isolate PA459
How it was run: (§1)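 MBL-negative clinical P. aeruginosa isolates with reduced imipenem susceptibility, collected at the study hospital, some from cystic fibrosis patients. Species identity was confirmed by automated Gram-negative identification card. MIC was read in μg/ml.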

[11] = tested on: Pseudomonas aeruginosa; assay: Antimicrobial activity against metallo-beta-lactamase-negative Pseudomonas aeruginosa isolate PA460
[12] = tested on: Pseudomonas aeruginosa; assay: Antimicrobial activity against metallo-beta-lactamase-negative Pseudomonas aeruginosa isolate PA479
[13] = tested on: Pseudomonas aeruginosa; assay: Antimicrobial activity against metallo-beta-lactamase-negative Pseudomonas aeruginosa isolate PA483
[14] = tested on: Pseudomonas aeruginosa; assay: Antimicrobial activity against metallo-beta-lactamase-negative Pseudomonas aeruginosa isolate PA494
[15] = tested on: Pseudomonas aeruginosa; assay: Antimicrobial activity against metallo-beta-lactamase-negative Pseudomonas aeruginosa isolate PA507; how it was run: as §1
[16] = tested on: Pseudomonas aeruginosa; assay: Antimicrobial activity against metallo-beta-lactamase-negative Pseudomonas aeruginosa isolate PA509
[17] = tested on: Pseudomonas aeruginosa; assay: Antimicrobial activity against Pseudomonas aeruginosa PA431 expressing IMP-1 beta-lactamase
How it was run: (§2)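 Well-characterized MBL-producing control strains from earlier studies: nine P. aeruginosa and one A. baumannii. MIC was read in μg/ml and used to set screening breakpoints for MBL producers.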

[18] = tested on: Pseudomonas aeruginosa; assay: Antimicrobial activity against Pseudomonas aeruginosa PA552 expressing IMP-1 beta-lactamase; how it was run: as §2
[19] = tested on: Pseudomonas aeruginosa; assay: Antimicrobial activity against Pseudomonas aeruginosa PA386 expressing IMP-13 beta-lactamase; how it was run: as §2
[20] = tested on: Pseudomonas aeruginosa; assay: Antimicrobial activity against Pseudomonas aeruginosa PA550 expressing VIM-1 beta-lactamase; how it was run: as §2
[21] = tested on: Pseudomonas aeruginosa; assay: Antimicrobial activity against Pseudomonas aeruginosa PA373 expressing VIM-2 beta-lactamase; how it was run: as §2
[22] = tested on: Pseudomonas aeruginosa; assay: Antimicrobial activity against Pseudomonas aeruginosa PA399 expressing VIM-2 beta-lactamase; how it was run: as §2
[23] = tested on: Pseudomonas aeruginosa; assay: Antimicrobial activity against Pseudomonas aeruginosa PA430 expressing VIM-4 beta-lactamase; how it was run: as §2
[24] = tested on: Pseudomonas aeruginosa; assay: Antimicrobial activity against Pseudomonas aeruginosa PA554 expressing GIM-1 beta-lactamase; how it was run: as §2
[25] = tested on: Acinetobacter baumannii; assay: Antimicrobial activity against Acinetobacter baumannii AB551 expressing SIM-1 beta-lactamase; how it was run: as §2
[26] = tested on: Pseudomonas aeruginosa; assay: Antimicrobial activity against Pseudomonas aeruginosa PA553 expressing SPM-1 beta-lactamase; how it was run: as §2
[27] = tested on: Pseudomonas aeruginosa; assay: Antimicrobial activity against metallo-beta-lactamase-negative Pseudomonas aeruginosa isolate PA339; how it was run: as §1
[28] = tested on: Pseudomonas aeruginosa; assay: Antimicrobial activity against metallo-beta-lactamase-negative Pseudomonas aeruginosa isolate PA340; how it was run: as §1
[29] = tested on: Pseudomonas aeruginosa; assay: Antimicrobial activity against metallo-beta-lactamase-negative Pseudomonas aeruginosa isolate PA341; how it was run: as §1
[30] = tested on: Pseudomonas aeruginosa; assay: Antimicrobial activity against metallo-beta-lactamase-negative Pseudomonas aeruginosa isolate PA342; how it was run: as §1
[31] = tested on: Pseudomonas aeruginosa; assay: Antimicrobial activity against metallo-beta-lactamase-negative Pseudomonas aeruginosa isolate PA346; how it was run: as §1
[32] = tested on: Pseudomonas aeruginosa; assay: Antimicrobial activity against metallo-beta-lactamase-negative Pseudomonas aeruginosa isolate PA349; how it was run: as §1
[33] = tested on: Pseudomonas aeruginosa; assay: Antimicrobial activity against metallo-beta-lactamase-negative Pseudomonas aeruginosa isolate PA350; how it was run: as §1
[34] = tested on: Pseudomonas aeruginosa; assay: Antimicrobial activity against metallo-beta-lactamase-negative Pseudomonas aeruginosa isolate PA352; how it was run: as §1
[35] = tested on: Pseudomonas aeruginosa; assay: Antimicrobial activity against metallo-beta-lactamase-negative Pseudomonas aeruginosa isolate PA355; how it was run: as §1
[36] = tested on: Pseudomonas aeruginosa; assay: Antimicrobial activity against metallo-beta-lactamase-negative Pseudomonas aeruginosa isolate PA356; how it was run: as §1
[37] = tested on: Pseudomonas aeruginosa; assay: Antimicrobial activity against metallo-beta-lactamase-negative Pseudomonas aeruginosa isolate PA360; how it was run: as §1
[38] = tested on: Pseudomonas aeruginosa; assay: Antimicrobial activity against metallo-beta-lactamase-negative Pseudomonas aeruginosa isolate PA361; how it was run: as §1
[39] = tested on: Pseudomonas aeruginosa; assay: Antimicrobial activity against metallo-beta-lactamase-negative Pseudomonas aeruginosa isolate PA362; how it was run: as §1
[40] = tested on: Pseudomonas aeruginosa; assay: Antimicrobial activity against metallo-beta-lactamase-negative Pseudomonas aeruginosa isolate PA364; how it was run: as §1
[41] = tested on: Pseudomonas aeruginosa; assay: Antimicrobial activity against metallo-beta-lactamase-negative Pseudomonas aeruginosa isolate PA368; how it was run: as §1
[42] = tested on: Pseudomonas aeruginosa; assay: Antimicrobial activity against metallo-beta-lactamase-negative Pseudomonas aeruginosa isolate PA370; how it was run: as §1
[43] = tested on: Pseudomonas aeruginosa; assay: Antimicrobial activity against metallo-beta-lactamase-negative Pseudomonas aeruginosa isolate PA376
[44] = tested on: Pseudomonas aeruginosa; assay: Antimicrobial activity against metallo-beta-lactamase-negative Pseudomonas aeruginosa isolate PA377; how it was run: as §1
[45] = tested on: Pseudomonas aeruginosa; assay: Antimicrobial activity against metallo-beta-lactamase-negative Pseudomonas aeruginosa isolate PA380; how it was run: as §1
[46] = tested on: Pseudomonas aeruginosa; assay: Antimicrobial activity against metallo-beta-lactamase-negative Pseudomonas aeruginosa isolate PA381; how it was run: as §1
[47] = tested on: Pseudomonas aeruginosa; assay: Antimicrobial activity against metallo-beta-lactamase-negative Pseudomonas aeruginosa isolate PA382; how it was run: as §1
[48] = tested on: Pseudomonas aeruginosa; assay: Antimicrobial activity against metallo-beta-lactamase-negative Pseudomonas aeruginosa isolate PA395; how it was run: as §1
[49] = tested on: Pseudomonas aeruginosa; assay: Antimicrobial activity against metallo-beta-lactamase-negative Pseudomonas aeruginosa isolate PA734 isolated from patient with cystic fibrosis; how it was run: as §1
[50] = tested on: Pseudomonas aeruginosa; assay: Antimicrobial activity against metallo-beta-lactamase-negative Pseudomonas aeruginosa isolate PA736 isolated from patient with cystic fibrosis; how it was run: as §1
[51] = tested on: Pseudomonas aeruginosa; assay: Antimicrobial activity against metallo-beta-lactamase-negative Pseudomonas aeruginosa isolate PA758 isolated from patient with cystic fibrosis; how it was run: as §1
[52] = tested on: Pseudomonas aeruginosa; assay: Antimicrobial activity against metallo-beta-lactamase-negative Pseudomonas aeruginosa isolate PA774 isolated from patient with cystic fibrosis; how it was run: as §1

Measured: MIC

GENTAMICIN
8 µg/mL: [14]
1 µg/mL: [10] | [13]
> 16 µg/mL: [1] | [2] | [3] | [4] | [5] | [6] | [7] | [8] | [9] | [11] | [12] | [15] | [16]

NCC[C@H](O)C(=O)N[C@@H]1C[C@H](N)[C@@H](O[C@H]2O[C@H](CN)[C@@H](O)[C@H](O)[C@H]2O)[C@H](O)[C@H]1O[C@H]1O[C@H](CO)[C@@H](O)[C@H](N)[C@H]1O [AMIKACIN]
4 µg/mL: [2] | [5] | [9] | [11]
8 µg/mL: [1] | [3] | [4] | [6] | [7] | [12] | [14]
2 µg/mL: [10] | [13]
64 µg/mL: [16]
16 µg/mL: [15]
≤ 2 µg/mL: [8]

O=C(O)c1cn(C2CC2)c2cc(N3CCNCC3)c(F)cc2c1=O [CIPROFLOXACIN]
≥ 4 µg/mL: [1] | [2] | [3] | [4] | [5] | [6] | [7] | [8] | [9] | [11] | [12] | [14] | [16]

C[C@@H](O)[C@H]1C(=O)N2C(C(=O)O)=C(S[C@@H]3CN[C@H](C(=O)N(C)C)C3)[C@H](C)[C@H]12 [MEROPENEM]
4 µg/mL: [15]
≥ 16 µg/mL: [1] | [2] | [3] | [4] | [5] | [6] | [7] | [8] | [9] | [12] | [13] | [16]
8 µg/mL: [10] | [11] | [14]

C[C@@H](O)[C@H]1C(=O)N2C(C(=O)O)=C(SCCNC=N)C[C@H]12 [IMIPENEM ANHYDROUS]
8 µg/mL: [17] | [28] | [37] | [39] | [40] | [45] | [50] | [12]
not listed: [15]
≥ 16 µg/mL: all other assays above

NC[C@H]1O[C@H](O[C@H]2[C@H](O)[C@@H](O[C@H]3O[C@H](CO)[C@@H](O)[C@H](N)[C@H]3O)[C@H](N)C[C@@H]2N)[C@H](N)C[C@@H]1O [TOBRAMYCIN]
≤ 1 µg/mL: [3]
1 µg/mL: [10] | [13] | [14] | [15]
8 µg/mL: [8]
≥ 16 µg/mL: [1] | [2] | [4] | [5] | [6] | [7] | [9] | [11] | [12] | [16]

C[C@H]1[C@H](NC(=O)/C(=N\OC(C)(C)C(=O)O)c2csc(N)n2)C(=O)N1S(=O)(=O)O [AZTREONAM]
64 µg/mL: [13]
32 µg/mL: [12]
4 µg/mL: [8]
8 µg/mL: [16]
16 µg/mL: [1] | [2] | [3] | [4] | [5] | [6] | [7] | [10] | [11] | [14] | [15]
≥ 64 µg/mL: [9]

CO/N=C(\C(=O)N[C@@H]1C(=O)N2C(C(=O)[O-])=C(C[N+]3(C)CCCC3)CS[C@H]12)c1csc(N)n1 [CEFEPIME]
8 µg/mL: [10] | [14]
16 µg/mL: [16]
≥ 64 µg/mL: [1] | [2] | [3] | [4] | [5] | [6] | [7] | [8] | [9] | [12]
32 µg/mL: [13]

COLISTIN
2 µg/mL: [3] | [16]
1 µg/mL: [1] | [2] | [4] | [5] | [6] | [7] | [8] | [9] | [10] | [11] | [12] | [13] | [14] | [15]

CC(C)(O/N=C(\C(=O)N[C@@H]1C(=O)N2C(C(=O)[O-])=C(C[n+]3ccccc3)CS[C@H]12)c1csc(N)n1)C(=O)O [CEFTAZIDIME]
8 µg/mL: [27] | [32] | [42] | [44]
4 µg/mL: [28] | [30] | [31] | [33] | [34] | [35] | [36] | [40] | [41] | [45] | [46] | [47] | [49] | [51]
32 µg/mL: [39] | [10] | [11] | [14] | [15] | [16]
16 µg/mL: [37] | [43]
≥ 64 µg/mL: all other assays above
